Source: PubChem
T cruzi repl: blocks replication of Trypanosoma cruzi; AID 1885; T. cruzi beta-gal in NIH3T3, luminescence, 90 h; actives 1.4% (n = 300,000); inhibition, % (test concentration not listed);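 active = mean inhibition across valid replicates above about 55%, limit read from the data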;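 note: signal also drops with host cell toxicity which is not excluded here; 0% = plate median of DMSO wells and 100% = zero luminescence signal; higher percent means less beta-gal luminescence so fewer parasites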
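Incubation – ≥90 h infection period, 3 h prior cell attachment · System – NIH/3T3 fibroblasts plus reporter T. cruzi · Doses – compound pinned at 50 nL/well, DMSO · Read-out basis – percent inhibition of parasite-derived β-gal signal · Signal – luminescent β-galactosidase signal after 60 min lysis · Also added – 5000 T. cruzi trypomastigotes/well · Medium – Low-serum DMEM with 2% FBS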
CSC inhib: blocks cancer stem cells; inhibition, % at 7.5 µM; actives 1.1% (n = 300,000); cancer stem cell-like cells viability, luminescence; in the data active = inhibition above about 75%; tested in HMLE shEcad cells
Beta apoptosis: blocks beta cell apoptosis; INS-1E cytokine-induced death, ATP luminescence, 48 h; percent of positive-control rescue, neutral wells zero; protection from apoptosis, % (test concentration not listed); actives 0.8% (n = 300,000); AID 435005;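 active = Every replicate reaches about 75%, or at least half do and their mean reaches it too, limit read from the data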;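 note: 0% = cytokine-treated negative control wells and 100% = positive control rescue; higher means more ATP so stronger rescue from cytokine killing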
PREPL inh: inhibits the human prolyl oligopeptidase-like enzyme. Q4J6C6. recombinant PREPL, fluorescence polarization activity-based probe. inhibition, % at 5.96 µM. actives 0.68% (n = 320,000). AID 2751; in the data active = inhibition above about 43%;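 note: 0% = enzyme with DMSO and 100% = wells lacking enzyme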
Target sequence (Q4J6C6 whole entry, looked up): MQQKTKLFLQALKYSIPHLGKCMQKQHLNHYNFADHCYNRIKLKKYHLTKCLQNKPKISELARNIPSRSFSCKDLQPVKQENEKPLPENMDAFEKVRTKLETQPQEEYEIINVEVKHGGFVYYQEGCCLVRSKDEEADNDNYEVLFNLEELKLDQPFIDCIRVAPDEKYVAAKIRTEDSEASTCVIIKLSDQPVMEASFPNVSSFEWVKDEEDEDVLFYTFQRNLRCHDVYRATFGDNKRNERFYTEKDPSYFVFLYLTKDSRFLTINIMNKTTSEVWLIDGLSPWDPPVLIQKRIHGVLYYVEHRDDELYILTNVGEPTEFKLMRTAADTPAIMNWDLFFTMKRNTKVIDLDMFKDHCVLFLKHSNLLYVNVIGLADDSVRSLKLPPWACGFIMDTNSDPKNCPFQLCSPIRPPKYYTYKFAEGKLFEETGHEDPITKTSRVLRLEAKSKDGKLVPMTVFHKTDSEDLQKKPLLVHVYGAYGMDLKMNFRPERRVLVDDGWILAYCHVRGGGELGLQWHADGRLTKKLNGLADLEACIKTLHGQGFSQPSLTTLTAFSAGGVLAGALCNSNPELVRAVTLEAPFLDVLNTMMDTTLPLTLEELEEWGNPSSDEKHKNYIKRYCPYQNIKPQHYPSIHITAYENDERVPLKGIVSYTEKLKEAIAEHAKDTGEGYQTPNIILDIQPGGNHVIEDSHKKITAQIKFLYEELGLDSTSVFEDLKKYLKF
CHOP inhibitor: inhibitors of CHOP induction in ER stress response. AID 2732. actives 3.8% (n = 220,000). CHO-K1 CHOP-promoter luciferase, tunicamycin-induced, 15-18 h. inhibition, % at 10 µM;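 active = compounds that reduced the stress-induced luciferase reporter signal by more than about 70% of percent inhibition, limit read from the data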;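 note: 0% = tunicamycin plus vehicle and 100% = wells without tunicamycin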
GRIN3A LBD mod: modulates the human NR3A ligand-binding domain. actives 2.5% (n = 340,000). Tm shift relative to glycine control, % at 25 µM. NR3A LBD differential scanning fluorimetry, Tm shift; 0% = protein alone, 100% = glycine-bound protein;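 active = melting temperature shift of at least 10% of the positive control shift, at one fixed dose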
* hit, by the source's call; · = no result given; + = active, no number; ! = a repeat was not active. Compounds with a hit are over-represented: about 6.7% of the library has one in this group of screens.

SMILES | T cruzi repl | CSC inhib | Beta apoptosis | PREPL inh | CHOP inhibitor | GRIN3A LBD mod
O=C(C[C@@H]1C/C=C\CC[C@H](Cc2ccc(F)cc2)C(=O)OC[C@@H]2CCCN2C1=O)N[C@H](CO)Cc1ccccc1 | · | 11 | -9 | 27 | · | 0
CC(C)(C)OC(=O)C[C@H]1C/C=C\C[C@H](CC(=O)NCCO)C(=O)N[C@@H](Cc2ccccc2)COC1=O | · | · | -1 | 20 | · | -1
CC(Sc1nnc(C2CC2)n1C1CC1)C(=O)Nc1cccc(S(=O)(=O)N2CCOCC2)c1 (configuration not stated) | · | -4 | -3 | 5 | · | 2
Cc1nc(SCC(=O)c2cc3ccccc3oc2=O)c(C#N)c(-c2ccccc2)c1C(=O)Nc1ccccc1 | -12 | 33 | 13 | 2 | 95* | 0
NS(=O)(=O)c1ccc(N/N=C/c2ccccc2Br)cc1 | 2 | 7 | -7 | 22 | 35 | 14*
O=C(COC(=O)CC1CC2CCC1C2)NC(=O)NCc1ccco1 (configuration not stated) | 1 | -10 | -3 | 2 | 82* | 1
CCCCCOc1ccc(Br)cc1CSC(=N)N | 39 | · | · | · | 84* | -4
CCCCC(=O)NC(c1ccc(N(CC)CC)cc1)c1ccc2cccnc2c1O (configuration not stated) | 68* | + | 89* | 13 | · | -1
O=C(Nc1ccc(F)cc1)c1oc2ccccc2c1NC(=O)C1CCCC1 | 25 | 1 | 17 | 3 | 71* | 13*
COc1ccc(NC(=O)COc2nc3ccccc3nc2N2CCOCC2)c(OC)c1 | -3 | -6 | · | -7 | -1 | -1
O=C(CSc1ccc2nnc(-c3ccc(Cl)cc3)n2n1)N1CCc2ccccc21 | 6 | 4 | 5 | 4 | 79* | 0
CS(=O)(=O)N(Cc1ccc(C(=O)NN=C2CCCC2)cc1)c1ccccc1 | -2 | 18 | -2 | 4 | 17 | -1
Cc1cc(NS(=O)(=O)c2ccc(NC(=O)C(C)Oc3cc(C)c(Cl)c(C)c3)cc2)no1 (configuration not stated) | 20 | 7 | -3 | -5 | · | -4
CN(CC(=O)Nc1c(Cl)cccc1Cl)C(=O)c1ccc2nc[nH]c2c1 | -6 | -2 | -2 | 32 | · | -2
CN(C)c1cc[n+](CC(=O)Nc2ccc(Oc3ccccc3)cc2)cc1 | 47 | -5 | 91* | -22 | 14 | -1
CC(=O)Nc1cccc(-c2nc3ccccc3s2)c1 | 3 | 13 | 1 | -50 | -10 | -14
NC(=O)NC(=O)C(c1ccccc1)N1CCN(S(=O)(=O)Cc2ccccc2)CC1 (configuration not stated) | · | · | 0 | 9 | · | -1
COc1ccc(/C=C/c2c(-c3ccc(OC)cc3)sc3ccc(N4CCOCC4)cc23)cc1 | 18 | 26 | 4 | 6 | · | 0
Cn1cccc1-c1cc(C(=O)N/N=C/c2ccc(Cl)cc2)[nH]n1 | 4 | 40 | 6 | 24 | · | 19*
COc1ccc(C(=O)c2sc3nc(-c4ccc(OC)cc4)ccc3c2N)cc1 | 6 | 1 | -7 | 10 | 20 | -2
COc1ccc(CN(C)C(=O)c2ccc(NS(=O)(=O)c3ccc(F)cc3)cc2)c(OC)c1OC | 6 | 2 | 95* | 3 | · | -1
CC1CCCC(NC(=O)CCS(=O)(=O)c2cc3c(cc2Cl)NC(=O)CO3)C1C (configuration not stated) | 14 | 6 | -4 | 8 | · | 0
COc1ccc(C(=O)C[n+]2cc(-c3ccc(OC)cc3)n3c2CCCC3)cc1 | 62*! | -6 | 72 | 8 | 2 | -1
CC1CC(C)(C)Nc2ccc(N=O)cc21 (configuration not stated) | 98* | · | · | · | 96* | -8
COc1ccc(S(=O)(=O)N(C)CC(=O)Nc2ccc(C(F)(F)F)cc2)cc1Cl | 9 | -5 | 3 | -20 | 81* | -2
O=Nc1ccc2oc(=O)ccc2c1 | · | · | · | · | 0 | ·
CC1=C(C#N)C(c2cccnc2)C2=C(CC(c3ccc(Cl)cc3)CC2=O)N1 (configuration not stated) | 60* | -1 | -2 | 26 | 12 | 0
